Experimental data reported in ChEMBL document CHEMBL2062453, “Lead optimization through VLAK protocol: new annelated pyrrolo-pyrimidine derivatives as antitumor agents” (2012).

Key:
Assay type in all cases: functional
DU-145 = assay: Cytotoxicity against human DU145 cells after 48 hrs by SRB assay; conditions: DU-145, 48 h; for TGI: read-out: pTGI (converted)
Outline: (§1)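 NCI 60-cell five-dose screen. Cells grown in RPMI 1640 with 5% FBS and 2 mM glutamine, plated at 5000–40,000 cells/well, and preincubated 24 h at 37 °C in 5% CO2. Time-zero plates fixed with TCA. Five serial dilutions of DMSO stock added, then 48 h exposure. TCA fixation, 0.4% SRB staining, absorbance read at 515 nm. GI50 from [(Ti−Tz)/(C−Tz)]×100 = 50.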

CCRF-CEM = assay: Cytotoxicity against human CCRF-CEM cells after 48 hrs by SRB assay; conditions: for TGI: read-out: pTGI (converted); outline: as §1
A498 = assay: Cytotoxicity against human A498 cells after 48 hrs by SRB assay; conditions: A498, 48 h; for TGI: read-out: pTGI (converted); outline: as §1
UACC-62 = assay: Cytotoxicity against human UACC62 cells after 48 hrs by SRB assay; conditions: UACC-62, 48 h; for TGI: read-out: pTGI (converted)
Outline: (§2)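 NCI 60-panel five-dose screen. Cells in RPMI 1640 with 5% FBS and 2 mM glutamine, plated at 5000–40,000 cells/well and preincubated 24 h at 37 °C under 5% CO2. Five 10-fold or half-log dilutions were added from a DMSO stock for 48 h. Cells were TCA-fixed (SR settled cells: 16% final), SRB-stained and read at 515 nm. GI50 was taken where (Ti−Tz)/(C−Tz)×100 = 50.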

MCF7 = assay: Cytotoxicity against human MCF7 cells after 48 hrs by SRB assay; conditions: MCF7, 48 h; for TGI: read-out: pTGI (converted); outline: as §1
CAKI-1 = assay: Cytotoxicity against human Caki1 cells after 48 hrs by SRB assay; conditions: CAKI-1, 48 h; for TGI: read-out: pTGI (converted); outline: as §1
MDA-MB-468 = assay: Cytotoxicity against human MDA-MB-468 cells after 48 hrs by SRB assay; conditions: MDA-MB-468, 48 h; for TGI: read-out: pTGI (converted)
Outline: (§3)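 Five-dose screen, 10-fold or ½-log dilutions, compound stock in DMSO. Cells were in RPMI 1640 with 5% FBS and 2 mM glutamine at 5000–40,000 cells/well, preincubated 24 h, 37 °C, 5% CO₂, with a time-zero plate TCA-fixed. After 48 h drug exposure, cells were TCA-fixed and stained with 0.4% SRB, read at 515 nm. GI50, TGI and LC50 were derived from time-zero, control and test absorbances.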

SN12C = assay: Cytotoxicity against human SN12C cells after 48 hrs by SRB assay; conditions: for TGI: read-out: pTGI (converted); outline: as §3
TK-10 = assay: Cytotoxicity against human TK10 cells after 48 hrs by SRB assay; conditions: TK-10, 48 h; for TGI: read-out: pTGI (converted); outline: as §2
HT-29 = assay: Cytotoxicity against human HT-29 cells after 48 hrs by SRB assay; conditions: HT-29, 48 h; for TGI: read-out: pTGI (converted); outline: as §1
HCT-15 = assay: Cytotoxicity against human HCT15 cells after 48 hrs by SRB assay; conditions: HCT-15, 48 h; for TGI: read-out: pTGI (converted); outline: as §1
M14 = assay: Cytotoxicity against human M14 cells after 48 hrs by SRB assay; conditions: M14, 48 h; for TGI: read-out: pTGI (converted); outline: as §1
EKVX = assay: Cytotoxicity against human EKVX cells after 48 hrs by SRB assay; conditions: for TGI: read-out: pTGI (converted); outline: as §1
COLO 205 = assay: Cytotoxicity against human COLO205 cells after 48 hrs by SRB assay; conditions: COLO 205, 48 h; for TGI: read-out: pTGI (converted); outline: as §1
HOP-62 = assay: Cytotoxicity against human HOP62 cells after 48 hrs by SRB assay; conditions: HOP-62, 48 h; for TGI: read-out: pTGI (converted); outline: as §1
RXF 393 = assay: Cytotoxicity against human RXF393 cells after 48 hrs by SRB assay; conditions: RXF 393, 48 h; for TGI: read-out: pTGI (converted); outline: as §3
Hs-578T = assay: Cytotoxicity against human Hs578T cells after 48 hrs by SRB assay; conditions: for TGI: read-out: pTGI (converted); outline: as §1
NCI-H226 = assay: Cytotoxicity against human NCI-H226 cells after 48 hrs by SRB assay; conditions: NCI-H226, 48 h; for TGI: read-out: pTGI (converted); outline: as §3
SK-MEL-28 = assay: Cytotoxicity against human SK-MEL-28 cells after 48 hrs by SRB assay; conditions: SK-MEL-28, 48 h; for TGI: read-out: pTGI (converted); outline: as §3
NCI-H460 = assay: Cytotoxicity against human NCI-H460 cells after 48 hrs by SRB assay; conditions: NCI-H460, 48 h; for TGI: read-out: pTGI (converted); outline: as §3
SK-MEL-2 = assay: Cytotoxicity against human SK-MEL-2 cells after 48 hrs by SRB assay; conditions: SK-MEL-2, 48 h; for TGI: read-out: pTGI (converted); outline: as §3
OVCAR-4 = assay: Cytotoxicity against human OVCAR4 cells after 48 hrs by SRB assay; conditions: OVCAR-4, 48 h; for TGI: read-out: pTGI (converted); outline: as §3
NCI/ADR-RES = assay: Cytotoxicity against human NCI/ADR-RES cells after 48 hrs by SRB assay; conditions: for TGI: read-out: pTGI (converted); outline: as §3
HL-60(TB) = assay: Cytotoxicity against human HL-60(TB) cells after 48 hrs by SRB assay; conditions: HL-60, 48 h; for CC50: read-out: pLC50 (the source's name) (converted); for TGI: read-out: pTGI (converted)
Outline: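 NCI 60-line five-dose screen. Cells are grown in RPMI 1640 with 5% FBS and 2 mM glutamine, plated at 5000–40,000 cells/well, and preincubated 24 h at 37 °C in 5% CO2. Compound is dissolved in DMSO and given at five concentrations (10-fold or ½-log dilutions) for 48 h. Cells are TCA-fixed (HL-60(TB), suspension: 16% final; HOP92, adherent: 10% final), SRB-stained and read at 515 nm. GI50 comes from [(Ti−Tz)/(C−Tz)]×100 = 50.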

OVCAR-5 = assay: Cytotoxicity against human OVCAR5 cells after 48 hrs by SRB assay; conditions: OVCAR-5, 48 h; for TGI: read-out: pTGI (converted); outline: as §3

CSC1=Nc2c(c(C)c(-c3ccccc3)n2CCCCl)C2=NC(=O)CN12
GI50 (DU-145): 11.5 µM
LC50 (DU-145): 61.7 µM
TGI (DU-145): 26.9 µM
GI50 (CCRF-CEM): 5.13 µM
LC50 (CCRF-CEM): > 100 µM
TGI (CCRF-CEM): > 100 µM
GI50 (A498): 3.89 µM
LC50 (A498): 53.7 µM
TGI (A498): 15.1 µM
GI50 (UACC-62): 2.09 µM
LC50 (UACC-62): 38 µM
TGI (UACC-62): 11.5 µM
GI50 (MCF7): 3.39 µM
LC50 (MCF7): 77.6 µM
TGI (MCF7): 16.6 µM
GI50 (CAKI-1): 4.57 µM
LC50 (CAKI-1): > 100 µM
TGI (CAKI-1): 28.2 µM
GI50 (MDA-MB-468): 3.16 µM
LC50 (MDA-MB-468): 60.3 µM
TGI (MDA-MB-468): 13.2 µM
GI50 (SN12C): 6.31 µM
LC50 (SN12C): > 100 µM
TGI (SN12C): 38.9 µM
GI50 (TK-10): 8.51 µM
LC50 (TK-10): > 100 µM
TGI (TK-10): 77.6 µM
GI50 (HT-29): 3.89 µM
LC50 (HT-29): > 100 µM
TGI (HT-29): 19.5 µM
GI50 (HCT-15): 4.07 µM
LC50 (HCT-15): > 100 µM
TGI (HCT-15): 21.4 µM
GI50 (M14): 3.31 µM
LC50 (M14): > 100 µM
TGI (M14): 15.1 µM
GI50 (EKVX): 6.92 µM
LC50 (EKVX): > 100 µM
TGI (EKVX): 30.9 µM
GI50 (COLO 205): 4.17 µM
LC50 (COLO 205): 47.9 µM
TGI (COLO 205): 15.1 µM
GI50 (HOP-62): 11 µM
LC50 (HOP-62): > 100 µM
TGI (HOP-62): 63.1 µM
GI50 (RXF 393): 11.2 µM
LC50 (RXF 393): 79.4 µM
TGI (RXF 393): 29.5 µM
GI50 (Hs-578T): 6.31 µM
LC50 (Hs-578T): > 100 µM
TGI (Hs-578T): 34.7 µM
GI50 (NCI-H226): 11 µM
LC50 (NCI-H226): 81.3 µM
TGI (NCI-H226): 29.5 µM
GI50 (SK-MEL-28): 10.2 µM
LC50 (SK-MEL-28): 63.1 µM
TGI (SK-MEL-28): 25.1 µM
GI50 (NCI-H460): 3.72 µM
LC50 (NCI-H460): 56.2 µM
TGI (NCI-H460): 15.1 µM
GI50 (SK-MEL-2): 10.5 µM
LC50 (SK-MEL-2): 74.1 µM
TGI (SK-MEL-2): 27.5 µM
GI50 (OVCAR-4): 6.76 µM
LC50 (OVCAR-4): > 100 µM
TGI (OVCAR-4): 44.7 µM
GI50 (NCI/ADR-RES): 4.27 µM
LC50 (NCI/ADR-RES): > 100 µM
TGI (NCI/ADR-RES): > 100 µM
GI50 (HL-60(TB)): 3.39 µM
CC50 (HL-60(TB)): > 100 µM
TGI (HL-60(TB)): > 100 µM
GI50 (OVCAR-5): 11.5 µM
LC50 (OVCAR-5): > 100 µM
TGI (OVCAR-5): 38 µM

CSC1=Nc2c(c(C)c(-c3ccccc3)n2CCCN2CCCCC2)C2=NC(=O)CC(C)N12 (centres undefined)
GI50 (DU-145): 3.39 µM
LC50 (DU-145): > 100 µM
TGI (DU-145): 27.5 µM
GI50 (CCRF-CEM): 2.69 µM
LC50 (CCRF-CEM): > 100 µM
TGI (CCRF-CEM): 12 µM
GI50 (A498): 3.16 µM
LC50 (A498): > 100 µM
TGI (A498): 9.12 µM
GI50 (UACC-62): 2.82 µM
LC50 (UACC-62): 38 µM
TGI (UACC-62): 14.1 µM
GI50 (MCF7): 2.88 µM
LC50 (MCF7): 61.7 µM
TGI (MCF7): 11.2 µM
LC50 (CAKI-1): > 100 µM
TGI (CAKI-1): 18.6 µM
GI50 (MDA-MB-468): 2.69 µM
LC50 (MDA-MB-468): > 100 µM
TGI (MDA-MB-468): 10 µM
GI50 (SN12C): 2.29 µM
LC50 (SN12C): > 100 µM
TGI (SN12C): 10.7 µM
GI50 (TK-10): 2.88 µM
LC50 (TK-10): > 100 µM
TGI (TK-10): 9.33 µM
GI50 (HT-29): 1.62 µM
LC50 (HT-29): > 100 µM
TGI (HT-29): 7.24 µM
GI50 (HCT-15): 4.47 µM
LC50 (HCT-15): > 100 µM
TGI (HCT-15): 28.2 µM
GI50 (M14): 3.63 µM
LC50 (M14): 64.6 µM
TGI (M14): 17.4 µM
GI50 (EKVX): 3.02 µM
LC50 (EKVX): > 100 µM
TGI (EKVX): 20 µM
GI50 (COLO 205): 1.26 µM
LC50 (COLO 205): 5.01 µM
TGI (COLO 205): 2.51 µM
GI50 (HOP-62): 3.16 µM
LC50 (HOP-62): > 100 µM
TGI (HOP-62): 26.3 µM
GI50 (RXF 393): 1.51 µM
LC50 (RXF 393): 25.1 µM
TGI (RXF 393): 4.68 µM
GI50 (Hs-578T): 2.29 µM
LC50 (Hs-578T): 97.7 µM
TGI (Hs-578T): 7.94 µM
GI50 (NCI-H226): 3.55 µM
LC50 (NCI-H226): > 100 µM
TGI (NCI-H226): > 100 µM
GI50 (SK-MEL-28): 2.88 µM
LC50 (SK-MEL-28): 36.3 µM
TGI (SK-MEL-28): 13.2 µM
GI50 (NCI-H460): 3.24 µM
LC50 (NCI-H460): 67.6 µM
TGI (NCI-H460): 12 µM
GI50 (SK-MEL-2): 2.14 µM
LC50 (SK-MEL-2): 20.9 µM
TGI (SK-MEL-2): 5.25 µM
GI50 (OVCAR-4): 2.57 µM
LC50 (OVCAR-4): > 100 µM
TGI (OVCAR-4): 17.8 µM
GI50 (NCI/ADR-RES): 17 µM
LC50 (NCI/ADR-RES): > 100 µM
TGI (NCI/ADR-RES): 74.1 µM
GI50 (HL-60(TB)): 1.82 µM
CC50 (HL-60(TB)): 8.32 µM
TGI (HL-60(TB)): 3.89 µM
GI50 (OVCAR-5): 19.1 µM
LC50 (OVCAR-5): > 100 µM
TGI (OVCAR-5): > 100 µM
